Test system: HEK-293T
Experiment: Multiplex assay against HEK293T;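 for Population Tubulin-Different-Phenotype (%): share of the cells with healthy nuclei that show this phenotype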
Assay type: toxicity, cell-based
Conditions: human
In short: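 Phenotypes for tubulin, mitochondrial mass and membrane permeability are expressed as per cents of healthy-nucleus cells. Cells were stained live at seeding with Hoechst33342, BioTracker Green Microtubule Cytoskeleton Dye, MitoTracker Red and Annexin V Alexa Fluor 680, then imaged after compound addition on a CQ1 microscope at 37°C and 5% CO2. Machine-learning gating in CellPathfinder separated Hoechst high-intensity objects from normal cells, divided normal cells by nuclear state (healthy, pyknosed, fragmented) and divided pyknosed cells into mitotic or apoptotic.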

[1] = 12 h, 1 µM, compound concentration 1 uM, replicate 1
[2] = 12 h, 1 µM, compound concentration 1 uM, replicate 2
[3] = 12 h, 10 µM, compound concentration 10 uM, replicate 1
[4] = 12 h, 10 µM, compound concentration 10 uM, replicate 2
[5] = 24 h, 1 µM, compound concentration 1 uM, replicate 1
[6] = 24 h, 1 µM, compound concentration 1 uM, replicate 2
[7] = 24 h, 10 µM, compound concentration 10 uM, replicate 1
[8] = 24 h, 10 µM, compound concentration 10 uM, replicate 2
[9] = 48 h, 1 µM, compound concentration 1 uM, replicate 1
[10] = 48 h, 1 µM, compound concentration 1 uM, replicate 2
[11] = 48 h, 10 µM, compound concentration 10 uM, replicate 1
[12] = 48 h, 10 µM, compound concentration 10 uM, replicate 2

## Cl.Oc1ccc2c3c1O[C@H]1c4[nH]c5c(c4C[C@@]4(O)[C@@H](C2)N(CC2CC2)CC[C@]314)C[C@@]1(O)[C@H]2Cc3ccc(O)c4c3[C@@]1(CCN2CC1CC1)[C@H]5O4
[1]
  Population Apoptotic (%): 47%
  Population Fragmented Nuclei (%): 8%
  Population Healthy Nuclei (%): 45%
  Population Hoechst High Intensity Objects (%): 13%
  Population Membrane Permeable-Phenotype (%): 0%
  Population Mitochondria Different-Phenotype (%): 74%
  Population Mitotic Cells (%): 52%
  Population Normal (%): 86%
  Population Pyknosed Nuclei (%): 45%
  Population Tubulin-Different-Phenotype (%): 46%
  Total Cell Count: 294
[2]
  Population Apoptotic (%): 10%
  Population Fragmented Nuclei (%): 4%
  Population Healthy Nuclei (%): 38%
  Population Hoechst High Intensity Objects (%): 5%
  Population Membrane Permeable-Phenotype (%): 8%
  Population Mitochondria Different-Phenotype (%): 10%
  Population Mitotic Cells (%): 89%
  Population Normal (%): 94%
  Population Pyknosed Nuclei (%): 56%
  Population Tubulin-Different-Phenotype (%): 12%
  Total Cell Count: 128
[3]
  Population Apoptotic (%): 40%
  Population Fragmented Nuclei (%): 7%
  Population Healthy Nuclei (%): 49%
  Population Hoechst High Intensity Objects (%): 12%
  Population Membrane Permeable-Phenotype (%): 3%
  Population Mitochondria Different-Phenotype (%): 79%
  Population Mitotic Cells (%): 59%
  Population Normal (%): 87%
  Population Pyknosed Nuclei (%): 43%
  Population Tubulin-Different-Phenotype (%): 33%
  Total Cell Count: 253
[4]
  Population Apoptotic (%): 7%
  Population Fragmented Nuclei (%): 5%
  Population Healthy Nuclei (%): 45%
  Population Hoechst High Intensity Objects (%): 2%
  Population Membrane Permeable-Phenotype (%): 6%
  Population Mitochondria Different-Phenotype (%): 27%
  Population Mitotic Cells (%): 92%
  Population Normal (%): 97%
  Population Pyknosed Nuclei (%): 48%
  Population Tubulin-Different-Phenotype (%): 22%
  Total Cell Count: 294
[5]
  Population Apoptotic (%): 43%
  Population Fragmented Nuclei (%): 11%
  Population Healthy Nuclei (%): 38%
  Population Hoechst High Intensity Objects (%): 12%
  Population Membrane Permeable-Phenotype (%): 0%
  Population Mitochondria Different-Phenotype (%): 61%
  Population Mitotic Cells (%): 56%
  Population Normal (%): 87%
  Population Pyknosed Nuclei (%): 50%
  Population Tubulin-Different-Phenotype (%): 37%
  Total Cell Count: 307
[6]
  Population Apoptotic (%): 6%
  Population Fragmented Nuclei (%): 7%
  Population Healthy Nuclei (%): 53%
  Population Hoechst High Intensity Objects (%): 4%
  Population Membrane Permeable-Phenotype (%): 8%
  Population Mitochondria Different-Phenotype (%): 13%
  Population Mitotic Cells (%): 93%
  Population Normal (%): 95%
  Population Pyknosed Nuclei (%): 39%
  Population Tubulin-Different-Phenotype (%): 26%
  Total Cell Count: 164
[7]
  Population Apoptotic (%): 35%
  Population Fragmented Nuclei (%): 9%
  Population Healthy Nuclei (%): 58%
  Population Hoechst High Intensity Objects (%): 7%
  Population Membrane Permeable-Phenotype (%): 0%
  Population Mitochondria Different-Phenotype (%): 54%
  Population Mitotic Cells (%): 64%
  Population Normal (%): 92%
  Population Pyknosed Nuclei (%): 32%
  Population Tubulin-Different-Phenotype (%): 30%
  Total Cell Count: 308
[8]
  Population Apoptotic (%): 11%
  Population Fragmented Nuclei (%): 4%
  Population Healthy Nuclei (%): 73%
  Population Hoechst High Intensity Objects (%): 3%
  Population Membrane Permeable-Phenotype (%): 4%
  Population Mitochondria Different-Phenotype (%): 17%
  Population Mitotic Cells (%): 88%
  Population Normal (%): 96%
  Population Pyknosed Nuclei (%): 22%
  Population Tubulin-Different-Phenotype (%): 23%
  Total Cell Count: 399
[9]
  Population Apoptotic (%): 43%
  Population Fragmented Nuclei (%): 15%
  Population Healthy Nuclei (%): 44%
  Population Hoechst High Intensity Objects (%): 12%
  Population Membrane Permeable-Phenotype (%): 2%
  Population Mitochondria Different-Phenotype (%): 29%
  Population Mitotic Cells (%): 56%
  Population Normal (%): 87%
  Population Pyknosed Nuclei (%): 39%
  Population Tubulin-Different-Phenotype (%): 31%
  Total Cell Count: 368
[10]
  Population Apoptotic (%): 10%
  Population Fragmented Nuclei (%): 6%
  Population Healthy Nuclei (%): 77%
  Population Hoechst High Intensity Objects (%): 3%
  Population Membrane Permeable-Phenotype (%): 10%
  Population Mitochondria Different-Phenotype (%): 7%
  Population Mitotic Cells (%): 89%
  Population Normal (%): 96%
  Population Pyknosed Nuclei (%): 15%
  Population Tubulin-Different-Phenotype (%): 23%
  Total Cell Count: 260
[11]
  Population Apoptotic (%): 29%
  Population Fragmented Nuclei (%): 10%
  Population Healthy Nuclei (%): 69%
  Population Hoechst High Intensity Objects (%): 9%
  Population Membrane Permeable-Phenotype (%): 2%
  Population Mitochondria Different-Phenotype (%): 23%
  Population Mitotic Cells (%): 70%
  Population Normal (%): 90%
  Population Pyknosed Nuclei (%): 19%
  Population Tubulin-Different-Phenotype (%): 21%
  Total Cell Count: 462
[12]
  Population Apoptotic (%): 14%
  Population Fragmented Nuclei (%): 5%
  Population Healthy Nuclei (%): 83%
  Population Hoechst High Intensity Objects (%): 2%
  Population Membrane Permeable-Phenotype (%): 3%
  Population Mitochondria Different-Phenotype (%): 5%
  Population Mitotic Cells (%): 85%
  Population Normal (%): 97%
  Population Pyknosed Nuclei (%): 10%
  Population Tubulin-Different-Phenotype (%): 16%
  Total Cell Count: 731

Source: ChEMBL document CHEMBL4689842, “EUbOPEN Chemogenomics Library wave 1” (2021)
